In ChEMBL document CHEMBL1156109, “Synthesis and antioxidant properties of dendritic polyphenols” (Bioorg Med Chem Lett, 2009) one finds Activity and IC50 data, which are given here for eight compounds.

Test [1] is described as follows: Antioxidant activity against linoleic acid assessed as inhibition of beta-carotene bleaching at 12 uM after 180 mins. It is filed as functional. On the set-up: scale not given: the % may be the effect or the level left. Put shortly: (§1)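 Linoleic acid/β-carotene emulsion held at 50 °C for 180 min with antioxidant across a range of concentrations. Bleaching of β-carotene followed as A470. % A470 = (sample A470 at 180 min / at 0 min ×100) minus the same ratio for a no-antioxidant control.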

The nature of test [2]: Antioxidant activity assessed as inhibition of AAPH-induced lipid peroxidation in human plasma LDL after 18 hrs by gel electrophoresis. The format is functional, cell-free. The gist of the method:
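LDL oxidized with 10 mM AAPH for 18 h at 37 °C, with or without antioxidant. Azo initiator used instead of Cu2+ so that metal pro-oxidant effects are avoided. Read-out is anodic migration on agarose gel, with AAPH-oxidized LDL set as 100% migration.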

A short description of test [3]: Antioxidant activity against linoleic acid assessed as inhibition of beta-carotene bleaching after 180 mins. It is filed as functional. The gist of the method:
as §1

Test [4] is described as follows: Antioxidant activity assessed as protection against AAPH-induced pBR322 plasmid DNA strand open circular form at 0.35 to 45 uM after 4 hrs by agarose gel electrophoresis. The format is functional. The gist of the method:
(§2)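 pBR322 plasmid DNA incubated with AAPH (final 10 mM) at 37 °C for 4 h, with or without antioxidant at final 0.35–45 μM. Agarose electrophoresis then compares supercoiled and open circular band intensities with a no-AAPH control.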

A short description of test [5]: Prooxidant effect on Cu2+-induced pBR322 DNA damage at 3 to 45 uM after 1 hr. It is filed as functional.
Test [6] can be described thus: Antioxidant activity assessed as protection against AAPH-induced pBR322 plasmid DNA strand open circular form at <5 uM after 4 hrs by agarose gel electrophoresis. It is filed as functional. Put shortly: (§3)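 pBR 322 plasmid DNA incubated with AAPH (10 mM final) at 37 °C for 4 h, with or without antioxidant (0.35-45 μM final). Samples then run on agarose electrophoresis. Protection was judged from the supercoiled (S) band intensity against a control without AAPH. AAPH converts the DNA to the open circular (O) form.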

A short description of test [7]: Antioxidant activity assessed as protection against AAPH-induced pBR322 plasmid DNA strand open circular form at 11 to 45 uM after 4 hrs by agarose gel electrophoresis. It is filed as functional. Put shortly: as §3
Test [8] is described as follows: Antioxidant activity assessed as protection against AAPH-induced pBR322 plasmid DNA strand open circular form at 5 uM after 4 hrs by agarose electrophoresis. The format is functional. The gist of the method:
as §3

Test [9] relates to Radical scavenging activity. In words: Antioxidant activity assessed as DPPH free radical scavenging activity within 1 mins. The format is functional. Background: DPPH is a stable violet radical that fades when it is reduced.
A short description of test [10]: Prooxidant effect on Cu2+-induced pBR322 DNA damage at 0.35 to 45 uM after 1 hr. The format is functional. Put shortly:
(§4)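 Pro-oxidant test: pBR322 plasmid incubated with 10 μM Cu2+ at 37 °C for 1 h with compound at final 0.35–45 μM. DNA damage judged by agarose gel electrophoresis.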

Test [11] in a line: Antioxidant activity assessed as protection against AAPH-induced pBR322 plasmid DNA strand open circular form at >= 45 uM after 4 hrs by agarose gel electrophoresis. It is filed as functional. Put shortly:
as §2

Test [12] can be described thus: Prooxidant effect on Cu2+-induced pBR322 DNA damage at 25 to 45 uM after 1 hr. Particulars: 23 and 45 uM; in the assay text read “23 and 45 uM” for “25 to 45 uM”. The format is functional. The gist of the method: as §4
Test [13] has as its system Radical scavenging activity. The experiment in a line: Antioxidant activity assessed as DPPH free radical scavenging activity within 10 mins. The format is functional.

Activity calls are given as the source filed them. The rule behind the calls is not given here.

Regarding `NCc1ccc(CN)cc1`, the Activity in test [1] was 16%.
With `COc1cc(CN(Cc2ccc(CN(Cc3cc(I)c(O)c(OC)c3)Cc3cc(I)c(O)c(OC)c3)cc2)Cc2cc(I)c(O)c(OC)c2)cc(I)c1O`, the Activity result in [2] was “Dose-dependent effect”. Also, the outcome in test [3] was Active. Besides, the result in test [4] was inactive.
As for `O=c1c(O)c(-c2ccc(O)c(O)c2)oc2cc(O)cc(O)c12`, the outcome in test [5] and in test [7] was Active. Further, the outcome in test [6] and in test [8] was inactive.
On to `Cc1c(C)c2c(c(C)c1O)CCC(C)(C(=O)O)O2` (centres undefined) [TROLOX], for which the IC50 (usually the concentration needed to halve the response being measured) in [9] was 27.6 µM. In addition, the outcome in test [10] was Active. In addition, the outcome in test [4] was inactive.
On to `COc1cc(CN(Cc2ccc(CN(Cc3ccc(O)c(OC)c3)Cc3ccc(O)c(OC)c3)cc2)Cc2ccc(O)c(OC)c2)ccc1O`, for which the outcome in [11], in test [12] and in [3] was Active. The Activity entry in test [2] was “Dose-dependent effect”.
In the case of `COc1cc(C=O)cc(OC)c1O` [SYRINGALDEHYDE], the Activity in [1] is 12%. The result in [10] and in test [2] was inactive. The IC50 in [13] is more than 100 µM.
Take `COc1cc(C=O)ccc1O` [VANILLIN]: the Activity in test [1] is less than 5%. Further, the result in test [10] and in test [2] was inactive. For the same compound, in [13], the IC50 was more than 100 µM.
Take `COc1cc(CN(Cc2ccc(CN(Cc3cc(OC)c(O)c(OC)c3)Cc3cc(OC)c(O)c(OC)c3)cc2)Cc2cc(OC)c(O)c(OC)c2)cc(OC)c1O`: the result in test [5], in test [7], in [3] and in test [8] was Active. Moreover, the outcome in test [6] was inactive. In addition, in [2], the Activity result was “Dose-dependent effect”.
